# This is a sample that favours compounds with a hit; in the whole collection about 2.2% have one here.
# GalR3 antagonist = blocks the human galanin receptor 3; HEK293 GalR3-CNG cAMP membrane potential fluorescence; galR3 body fused to GalR1 C-terminus; inhibition, % at 3 µM; actives 0.44% (n = 360,000); AID 651719;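 active = inhibition above the screen-wide average plus 3 SD, cut at about 13% in these data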;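 also: forskolin and galanin both at EC90 stimulate the cells; cAMP rise reported by CNG channel membrane potential dye signal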
# Target sequence (O60755 1-299 limits assumed): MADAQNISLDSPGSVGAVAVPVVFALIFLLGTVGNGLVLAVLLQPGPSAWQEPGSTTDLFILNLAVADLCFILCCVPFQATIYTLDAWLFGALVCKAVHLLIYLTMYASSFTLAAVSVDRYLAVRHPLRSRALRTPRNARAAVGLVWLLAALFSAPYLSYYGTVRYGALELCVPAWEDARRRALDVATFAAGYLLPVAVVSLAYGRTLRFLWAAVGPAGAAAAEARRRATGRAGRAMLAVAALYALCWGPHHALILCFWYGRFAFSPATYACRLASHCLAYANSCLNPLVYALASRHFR
# NR2E3 ag-1 = activates human photoreceptor nuclear receptor NR2E3; inhibition of corepressor binding, % at 4.78 µM; actives 0.12% (n = 320,000); GST-NR2E3/biotin-RetCOR TR-FRET, 1536-well; AID 2300; Q9Y5X4;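 active = percent inhibition above the cutoff of mean plus 3 SD of all tested compounds, set per screening campaign, cut at about 20% in these data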
#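 System: GST-tagged NR2E3 plus biotinylated RetCOR corepressor; Buffer or medium: pH 7.5 Tris-based buffer; Probe or stimulus: RetCOR corepressor, biotinylated, 7 nM; Doses: compound at 4.8 µM, single dose; Schedule: 5 h incubation at 4 °C; Technique: time-resolved FRET; Evaluation: percent inhibition of TR-FRET ratio; Replication: one well per compound, singlicate testing.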
# NR2E3 ag-2 = human photoreceptor-specific nuclear receptor agonism. Q9Y5X4. CHO-S Gal4-NCOR/VP16-NR2E3 two-hybrid, luciferase. inhibition of corepressor binding, % at 3.98 µM. actives 0.35% (n = 360,000). AID 602229;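 active = inhibition above the mean of all tested compounds plus 3 SD, cut at about 70% in these data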;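 also: higher means lower luciferase signal from less NR2E3 corepressor binding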
# SMARCA2 activ = increases SMARCA2 function in MMTV reporter cells | MG213 cells, MMTV-luciferase reporter, dexamethasone, overnight | activation, % at 9.1 µM | actives 1% (n = 370,000) | AID 652017; in the data active = activation above about 7.8%
# NR2F2 inh = inhibitors of human COUP-TFII (NR2F2) | P24468 | HEK293T NGFI-A luciferase reporter, luminescence | inhibition, % at 8.6 µM | actives 0.7% (n = 370,000);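 active = inhibition above a per-plate cutoff, mean inhibition of test wells between control levels plus 3 SD, cut at about 38% in these data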;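 also: cells cotransfected with COUP-TFII expression vector driving the NGFI-A reporter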
# GalR3 conf = confirmation of human galanin receptor 3 antagonists. shares compounds with GalR3 antagonist. HEK293 GalR3 CNG cAMP biosensor, membrane potential fluorescence; galR3 fused to GalR1 carboxy tail; challenged with forskolin and galanin at EC90. inhibition, % at 3 µM. actives 59% (n = 1,600);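 active = inhibition above the primary screen's cutoff, the mean inhibition of all screened compounds plus 3 SD, cut at about 13% in these data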
# CNG parental = counter-screen for GalR3 antagonists: nonspecific agonists in parental HEK-CNG cells; activation, % at 3 µM; AID 652268; actives 10% (n = 1,600); HEK293-CNG parental cells, cAMP membrane potential fluorescence; normalised: DMSO wells 0%, forskolin wells 100%; shares compounds with GalR3 antagonist; in the data active = activation above about 1.3%
# Hits are given with their value; n = inactive; x = no result shown.
SMILES,GalR3 antagonist,NR2E3 ag-1,NR2E3 ag-2,SMARCA2 activ,NR2F2 inh,GalR3 conf,CNG parental
Cc1ccc(-c2[nH]ncc2/C=N/n2c(COc3ccccc3)nc3ccccc3c2=O)cc1,n,n,n,n,n,x,x
Oc1ccc(Oc2ccccc2F)c2cccnc12,x,x,x,x,n,x,x
Cc1ccc2[nH]c3c(c2c1)CCCC3C(N)=O (centres undefined),n,n,n,n,n,x,x
c1ccc(-c2ccc(C3=Nn4c(nnc4-c4cccs4)SC3)cc2)cc1,16,n,n,n,n,46,1.8
CC1Oc2ccccc2C=C1/C=N/Nc1ccc(C(=O)O)cc1 (centres undefined),14,n,n,n,n,14,n
C/C(CCC1CC(C)(C)OC1=O)=N\NC(N)=S (centres undefined),13,n,n,n,n,n,n
FC(F)(F)c1cccc(/C=N/NC(=S)NC2CCCCC2)c1,90,n,n,n,n,84,2.5
CCCOc1ccc(-c2cc(C(C)=O)c3n(c2=O)CCC3)cc1,x,x,x,n,n,x,x
Cc1cccc(NC2=C(Cl)C(=O)OC2OC(C)C)c1 (centres undefined),14,n,n,n,n,n,n
CC(C)[C@H](NC(=O)c1ccc(Cl)cc1Cl)C(=O)N1CCC[C@H]1C(=O)NCc1ccccc1,n,x,x,n,n,x,x
Cc1c(C#N)c(N)nc2c3c(sc12)NC(=O)CC3c1ccc(Cl)cc1 (centres undefined),25,n,n,n,n,48,n
CC(C)(C)C(=O)NC(NC(=O)C(C)(C)C)c1ccc([N+](=O)[O-])cc1,n,n,n,n,n,x,x
COC(=O)NCC(C)OC(=O)Nc1ccc(Cl)cc1 (centres undefined),n,n,n,n,n,x,x
Nc1[nH]n2c(=O)c3c(nc2c1N=Nc1ccccc1)CCCC3,61,n,n,n,n,28,n
CCc1nc2sc(C#N)c(N)c2c2c1CCCC2,42,n,n,n,n,57,n
COC(=O)C1C2CC3c4[nH]c5cc(OC)ccc5c4CCN3CC2CC(OC(=O)CC(C)=O)C1OC (centres undefined),n,x,n,n,n,x,x
Cc1ccc(-c2csc(N3CCN(CCCn4c(C(F)(F)F)nc5ccccc54)CC3)n2)cc1,n,n,n,n,n,x,x
COc1ccc(C2c3c(-c4cc(Cl)c(C)cc4O)n[nH]c3C(=O)N2Cc2cccnc2)cc1OC (centres undefined),64,n,n,n,n,67,n
C/C(=N\NC(=O)c1ccc(C(=O)N/N=C(\C)c2ccco2)o1)c1ccco1,n,n,n,n,n,x,x
Cc1ccc(-n2c(SCc3cccc(F)c3)nc3sc4c(c3c2=O)CCCC4)cc1,x,x,x,n,n,x,x
CC(C)CSc1ncccc1-c1nc2ccccc2[nH]1,x,x,x,n,n,x,x
COC(=O)C1=CO[C@@H](O[C@@H]2O[C@H](CO)[C@@H](O)[C@H](O)[C@H]2O)C2C1C=C[C@@]2(O)CO (some centres undefined),x,x,n,n,n,n,n
Cc1cc(C#N)c(C)c(SCc2[nH]nc3c2C(c2ccccc2)C(C#N)=C(N)O3)n1 (centres undefined),27,n,n,n,n,n,n
CCOC(=O)C1CCCN(C(=O)c2ccccc2[N+](=O)[O-])C1 (centres undefined),55,n,n,n,n,n,n
C#CCCN([C@@H](CC(C)C)C(=O)OC)S(=O)(=O)c1ccccc1Br,x,x,x,n,n,x,x
SMILES,GalR3 antagonist,NR2E3 ag-1,NR2E3 ag-2,SMARCA2 activ,NR2F2 inh,GalR3 conf,CNG parental
COc1ccc(NS(=O)(=O)c2ccc(NC(=O)c3ccc(N(C)S(C)(=O)=O)cc3)cc2)c(OC)c1,99,n,n,n,n,107,n
O=C(CN(CCc1ccccc1)S(=O)(=O)c1ccc(Cl)cc1)N/N=C/c1ccc2c(c1)OCO2,13,n,n,n,n,n,1.9
CSc1ccc(C#N)cc1NC(=O)c1ccccc1C,15,n,n,n,n,13,n
CCn1c(O)c(/C=N/N=C2CCCCC2)c2cc(C3=NNC(=O)CC3)ccc21,25,n,n,n,n,n,n
COc1ccc(NC(=O)C(Cl)=C(Cl)Cl)cn1,n,x,n,n,n,x,x
O=C(CCCCl)Oc1ccc2cc(-c3ccc4ccccc4n3)c(=O)oc2c1,14,n,n,n,n,13,n
Cc1ccc(/C=C/C(=O)Nc2ccc(S(=O)(=O)Nc3ncccn3)cc2)cc1,13,n,n,n,n,n,n
CCn1c(=O)[nH]c(=O)c2c(N)c(C(=O)c3ccccc3OC)sc21,15,n,n,n,n,n,n
COc1ccc(OC[C@@H](O)CNC(=O)c2cccc3c2C(=O)c2ccc(Cl)cc2S3(=O)=O)cc1,78,n,n,n,n,58,n
c1ccc(C2=Nn3c(nnc3-c3cccs3)SC2)cc1,n,n,n,n,n,x,x
COc1ccc(C(=O)Nc2ccc(Cn3ccnc3)cc2)cc1OC,n,n,n,n,n,x,x
Cc1ccc(Cn2cc(CN(C(C)(C)C)S(=O)(=O)c3ccccc3Br)nn2)cc1,x,x,x,n,n,x,x
N#C[C@@H]1N[C@H](CO)[C@@H]1c1ccccc1,x,x,x,n,n,x,x
CCCc1ccc(Oc2cc(C)nc(N3CCOCC3)n2)cc1,15,n,n,n,n,n,n
COc1ccc(NC(=O)Cn2nc(C(=O)O)c3ccccc3c2=O)cc1Cl,13,n,n,n,n,n,n
Cc1cc(/C=N/n2c(COc3ccccc3)nc3ccccc3c2=O)c(O)c([N+](=O)[O-])c1,31,n,n,n,n,44,n
Cc1noc(C)c1C(C)C1=CCCCC1 (centres undefined),x,x,x,n,n,x,x
Cc1nn(-c2ccccc2)c(Cl)c1/C=C(\CC(=O)O)c1nc2ccccc2s1,13,n,n,n,n,n,n
Cn1c(=O)[nH]c2c(Cl)nccc21,16,n,n,n,n,n,n
COc1ccc(CN2C[C@]3(C=C4CCCCC4n4c(=O)n(-c5ccccc5)c(=O)n43)N(C(=O)OCc3ccccc3)C2=NC(=O)c2ccccc2)c(OC)c1 (some centres undefined),x,x,x,n,n,x,x
CCOC(=O)CSc1nc2ccccc2c(=O)[nH]1,n,n,n,n,n,x,x
Cc1ccc2nc(NC(=O)C3CCN(c4ncnc5sc(C)c(C)c45)CC3)sc2c1,x,n,n,x,x,x,x
CC(=O)OC12CCCN(C1)/C(=C/c1cccnc1)C2 (centres undefined),x,x,x,n,n,x,x
COc1cccc(CNC2CCC23CCC(C)CC3)c1 (centres undefined),x,x,x,x,n,x,x
CCOc1ccc(CO/N=C/c2c(C)[nH]c(=O)[nH]c2=O)cc1,22,n,n,n,n,21,n
COc1ccc(-c2noc(C3CCCN(C(=O)c4ccccc4)C3)n2)cc1 (centres undefined),n,n,n,n,n,x,x
CCNC(=O)NC(=O)C(C)OC(=O)c1oc2ccc(OC)cc2c1C (centres undefined),n,n,n,n,n,x,x
Cc1[nH]nc(SCC(=O)N2CCCCCC2)c1[N+](=O)[O-],14,n,n,n,n,n,n
